Common to all, as to format: cell-based
Experiment [1] addresses T1, Muscarinic acetylcholine receptor M1 (Homo sapiens, UniProt P11229).
T1 sequence (P11229 whole entry): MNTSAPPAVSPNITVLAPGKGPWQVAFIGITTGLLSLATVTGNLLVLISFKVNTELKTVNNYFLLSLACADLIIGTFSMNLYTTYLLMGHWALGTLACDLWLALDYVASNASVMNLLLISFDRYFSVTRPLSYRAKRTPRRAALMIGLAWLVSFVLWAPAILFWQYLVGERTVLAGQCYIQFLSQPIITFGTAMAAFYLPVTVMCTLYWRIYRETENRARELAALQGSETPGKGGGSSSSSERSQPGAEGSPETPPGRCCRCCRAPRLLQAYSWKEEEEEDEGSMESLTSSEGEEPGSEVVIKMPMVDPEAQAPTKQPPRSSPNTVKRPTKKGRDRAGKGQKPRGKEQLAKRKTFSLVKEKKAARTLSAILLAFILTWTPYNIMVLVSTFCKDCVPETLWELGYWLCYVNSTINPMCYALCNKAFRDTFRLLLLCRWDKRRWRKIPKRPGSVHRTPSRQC
The experiment is described as follows: Displacement of [3H]NMS from human muscarinic M1 receptor expressed in CHO cells at pH 8 in continuous presence of radioligand. The method, boiled down:
(§1)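 CHO cells stably transfected with human M1 gene, grown in DMEM with 10% bovine calf serum and geneticin, harvested by mild trypsinization 4 days after subculture, washed in Hepes medium. Buffer acidified to pH 6.0 or set to pH 8.0. Cells incubated 1 h at 37 °C with 0.14–0.20 nM [3H]NMS plus increasing analog concentrations. Nonspecific binding defined with 10 µM atropine. Filtration, saline washes, scintillation counting; pIC50 derived.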
In general terms: In a radioligand displacement assay an active substance lowers the binding of a labelled ligand.

The target in experiment [2] is T1, Muscarinic acetylcholine receptor M1. The experiment is described as follows: Displacement of [3H]NMS from human muscarinic M1 receptor expressed in CHO cells at pH 8 by wash-resistant binding method. In short, it runs like this:
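Human M1-transfected CHO cells preincubated with increasing analog concentrations in pH 8.0 buffer. Each wash is ~50 vol buffer dilution then centrifugation, done three times in total. Pellet resuspended in buffer with [3H]NMS for 1 h at 37 °C. Bound radioactivity collected by rapid filtration and scintillation counting. Result expressed as pIC50 of residual inhibition.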

The target is the same in experiment [3]. The experiment is described as follows: (§2) Displacement of [3H]NMS from human muscarinic M1 receptor expressed in CHO cells at pH 6 by wash-resistant binding method. The method, boiled down: (§3)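 Washout paradigm run in binding buffer acidified to pH 6.0, on CHO cells stably carrying human M1 receptor. After ligand preincubation, cells went through three rounds of ~50-volume dilution plus centrifugation, then resuspension with [3H]NMS for 1 h at 37 °C. Residual bound label was measured by filtration and scintillation counting; pIC50 derived.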

For experiment [4] the target is unchanged. The experiment can be described thus: Displacement of [3H]NMS from human muscarinic M1 receptor expressed in CHO cells at pH 6 in continuous presence of radioligand. In short, it runs like this:
as §1

For experiment [5] the target is unchanged. The experiment is described as follows: Displacement of [3H]NMS from human muscarinic M1 receptor expressed in CHO cells in continuous presence of radioligand. In short, it runs like this:
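CHO cells stably expressing human M1 receptor, grown in DMEM with 10% bovine calf serum and geneticin, trypsinized 4 days after subculture and washed into Hepes buffer. Cells incubated 1 h at 37 °C with 0.14–0.20 nM [3H]NMS plus increasing analog concentrations. Atropine defined nonspecific binding. Ended by rapid GF/B filtration and ice-cold saline washes, then scintillation counting; pIC50 reported.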

Experiment [6] has the same target. The experiment can be described thus: (§4) Displacement of [3H]NMS from human muscarinic M1 receptor expressed in CHO cells by wash-resistant binding method. In short, it runs like this:
(§5)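 Human M1-transfected CHO cells in Hepes buffer were preincubated with test ligand. Each wash was a ~50-volume buffer dilution and centrifugation, done three times in all. Washed cells were resuspended, given [3H]NMS, and incubated 1 h at 37 °C. Bound radioactivity was then taken by filtration and scintillation counting; pIC50 derived.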

In experiment [7] the target is T2, Muscarinic acetylcholine receptor M1 (Homo sapiens) (UniProt P11229).
T2 sequence (whole entry): T1 sequence (P11229 whole entry)
The description is as §4. In short, it runs like this:
as §5

Experiment [8] addresses T2, Muscarinic acetylcholine receptor M1 (Homo sapiens). Described as §2. The method, boiled down:
as §3

Usually IC50 stands for the concentration at which inhibition is half-maximal.

Calls of active or inactive are those of the source. The rule behind the calls is not given here.

For the molecule `CN1CCC=C(c2nsnc2OCCCCn2cccc2)C1`, the IC50 in experiment [1] is 0.219 µM; in experiment [2] it was 12 µM; in experiment [3] it was 39.8 µM; in experiment [4], 0.407 µM; in experiment [5] it was 0.275 µM; in experiment [6], 28.8 µM.

Consider `CN1CCC=C(c2nsnc2OCCO)C1`, for which the IC50 in experiment [5] was 1.07 µM. Besides, the outcome in experiment [7] was inactive.

On to `CNCCCCOc1nsnc1C1=CCCN(C)C1`, for which, in experiment [5], the IC50 was 7.08 µM. Also, the result in experiment [7] was inactive.

Regarding `CN1CCC=C(c2nsnc2OCC(=O)O)C1`, the IC50 in experiment [5] is 0.617 µM. The result in experiment [7] was inactive.

For `CN1CCC=C(c2nsnc2OCCCO)C1`, the IC50 in experiment [5] was 3.8 µM. Further, the outcome in experiment [7] was inactive.

On to `CN1CCC=C(c2nsnc2OCC#Cc2ccccc2)C1`, for which the figures for the 50% inhibitory concentration (IC50) in experiment [5] and in experiment [6] were 0.0372 µM and 2.14 µM, respectively.

Consider `CCOC(=O)CCCCOc1nsnc1C1=CCCN(C)C1`, for which, in experiment [5], the IC50 is 0.0589 µM. Moreover, the outcome in experiment [7] was inactive.

For the molecule `CN1CCC=C(c2nsnc2OCCCN)C1`, the IC50 was 0.162 µM in experiment [5] and 14.8 µM in experiment [6].

Take `CN1CCC=C(c2nsnc2OCCN)C1`: the values for the IC50 in experiment [5] and in experiment [6] were 1 µM and 110 µM, respectively.

`CCCOc1nsnc1C1=CCCN(C)C1`: in experiment [5], the IC50 was 0.0525 µM. In experiment [7], the result was inactive.

As to `CN1CCC=C(c2nsnc2OCCCCn2ccnc2)C1`, the IC50 in experiment [1] was 0.871 µM; in experiment [2] it was 53.7 µM; in experiment [4], 2.29 µM; in experiment [5], 0.871 µM; in experiment [6], 52.5 µM. Also, in experiment [8], the outcome was inactive.

Regarding `CCOc1nsnc1C1=CCCN(C)C1`, the IC50 in experiment [5] was 0.141 µM. In experiment [7], the result was inactive.

Take `CN1CCC=C(c2nsnc2OCCCCN)C1`: the IC50 in experiment [5] was 77.6 µM. For the same molecule, the result in experiment [7] was inactive.

Consider `CN1CCC=C(c2nsnc2OCCCCO)C1`, for which the IC50 in experiment [5] is 0.309 µM. Moreover, in experiment [7], the result was inactive.

On to `CN1CCC=C(c2nsnc2OCCCCCCN)C1`, for which the IC50 is 0.646 µM in experiment [5] and 3.98 µM in experiment [6].

For `CN1CCC=C(c2nsnc2OCCCCCN)C1`, the IC50 in experiment [5] was 1.91 µM; in experiment [6], 44.7 µM.

Source of the values: ChEMBL document CHEMBL1143201 (Bioorg Med Chem, 2008).
